Assay outcomes deposited in PubChem BioAssay by several laboratories.
An excerpt weighted towards active compounds, which were near 2.2% of everything screened.
Diaph act CS = activates diaphorase or chemically reduces, flagging diaphorase assay artifacts | Diaphorase/resazurin coupled assay, resorufin fluorescence, 16 min; active compounds read high; 1 = vehicle wells, 0 = NADH-free wells | activation factor at 20 µM | 190,000 compounds, 0.005% hits | AID 1229;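 active = diaphorase activity raised at least twofold by the compound at 20 µM; inactive = activation factor below 2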
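Test system: Clostridium kluyveri diaphorase, purified enzyme; input: enzyme 0.07 U/mL final; buffer or medium: 50 mM HEPES pH 7.4 with 4.542 mM MgCl2, 0.005% Tween 20; also added: 0.114 mM NADH and 0.1 mM resazurin, final amounts; schedule: 16 min enzyme reaction, ambient temperature; technique: fluorescence of resorufin, 544 nm excitation, 590 nm emission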
ROMK primary = modulators of human ROMK potassium channel; Tet-inducible ROMK, thallium flux fluorescence; actives lie on both sides; B-score at 10 µM; 130,000 compounds, 2% hits;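 active = signal ratio slope over the read window, or its plate-corrected B-score, at least 3 SD from the plate mean, either direction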;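 note: B-score of the F/F0 ratio slope over 7 to 12 s after thallium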
G6PDH counter = counter-screen for G6PDH assay hits: L. mesenteroides G6PDH inhibition; AID 1020; Purified L. mesenteroides G6PDH, diaphorase/resazurin coupled fluorescence, 45 min; inhibition, % at 5 µM; 200,000 compounds, 0.12% hits; in the data active = inhibition above about 50%
Diaphorase inh = counter-screen for diaphorase-based assays: diaphorase inhibitors and chemical oxidizers | diaphorase resazurin-to-resorufin fluorescence, NADH, 16 min; bacterial (C. kluyveri) enzyme, not human | inhibition, % at 20 µM | 190,000 compounds, 0.69% hits | AID 1217;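 active = primary screen inhibition at 20 µM above a set limit, cut at about 50% in these data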
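Assay system: diaphorase enzyme from Clostridium kluyveri. Quantity: enzyme working solution with 0.14 U/mL diaphorase. Schedule: reaction incubation of 16 min at room temperature. Technique: resorufin fluorescence, excitation 544 nm, emission 590 nm. Controls: No-NADH positive control and DMSO neutral control.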
PMI act satM6P = PMI (human) activation, high substrate | P34949 | coupled PMI enzyme assay, resazurin fluorescence, 20 min; active compounds read high; 1 = untreated enzyme, 0 = substrate-free blank | activation factor at 20 µM | 190,000 compounds, 0.34% hits | AID 1216;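 active = activation factor of 2 or more at 20 µM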
Target sequence (P34949 whole entry, looked up): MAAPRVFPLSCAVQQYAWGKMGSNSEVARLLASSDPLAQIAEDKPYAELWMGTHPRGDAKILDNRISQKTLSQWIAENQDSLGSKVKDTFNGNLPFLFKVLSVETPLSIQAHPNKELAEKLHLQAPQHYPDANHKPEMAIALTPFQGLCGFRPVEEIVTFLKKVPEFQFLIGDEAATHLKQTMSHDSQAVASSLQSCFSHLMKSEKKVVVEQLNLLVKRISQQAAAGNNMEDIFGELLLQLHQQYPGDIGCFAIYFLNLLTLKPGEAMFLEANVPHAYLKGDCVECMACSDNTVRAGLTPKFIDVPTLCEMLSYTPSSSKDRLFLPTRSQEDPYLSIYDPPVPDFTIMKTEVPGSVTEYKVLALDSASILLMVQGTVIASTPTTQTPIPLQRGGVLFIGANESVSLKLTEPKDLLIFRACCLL
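Test system: human PMI in coupled enzyme assay; Input: PMI at 15 ng/mL final; Medium: HEPES buffer, pH 7.4; Schedule: 20 min incubation at room temperature; Technique: resorufin fluorescence at Ex 544/Em 590 nm; Compound: 20 µM single dose; Probe or stimulus: Near-saturating mannose-6-phosphate, 1.0 mM.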
PMI act = activators of human phosphomannose isomerase; P34949; purified human PMI, coupled resazurin fluorescence, 20 min; active compounds read high; 1 = vehicle control, 0 substrate-free wells; activation factor at 20 µM; 190,000 compounds, 0.005% hits;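 active = activation factor of 2 or more at 20 µM, relative to plate controls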
Of the large screens only hits and unclear results are named; the others gave an inactive call.

CCOC(=O)C(=NCCCN1CCOCC1)NNc1cccc(C(F)(F)F)c1	PMI act satM6P 2.1
CC(Oc1ccc2c(=O)c(-c3ccc(Cl)cc3)c(C(F)(F)F)oc2c1)C(=O)O (centres undefined)	none (no result: Diaph act CS, G6PDH counter, Diaphorase inh, PMI act satM6P, PMI act)
O=C(COc1ccccc1[N+](=O)[O-])N/N=C/c1ccc(O)c([N+](=O)[O-])c1	none
S=C(Nc1ccc(Cc2ccncc2)cc1)Nc1cccc(Cl)c1	none
CCCC(=O)Oc1ccc(-c2nccc(C(OC)OC)n2)cc1	none
COc1ccc2c(c1)CCc1sc(NC(=O)c3ccco3)nc1-2	Diaphorase inh 55 (no result: ROMK primary)
Oc1ccc(Cl)cc1C=Nc1ccc2c3c(cccc13)CC2	Diaphorase inh 60
CCN1CCN(c2nc(S(=O)(=O)c3ccc(C)cc3)c(Cl)s2)CC1	none
O=[N+]([O-])c1ccc2nc(-c3ccc(Cl)cc3)n(OCc3ccccc3)c2c1	none (no result: ROMK primary)
COc1cc2c(cc1OC)CN(C(=O)c1ccc(S(=O)(=O)N(C)c3ccccc3)cc1)CC2	none
CCCCNC1=CC(=O)C(=O)c2ccccc21	G6PDH counter 60 (no result: Diaph act CS, ROMK primary, Diaphorase inh, PMI act satM6P, PMI act)
Cc1ccc(OC(C)C(=O)N/N=C/c2ccccn2)cc1 (centres undefined)	none
C=CCSC1=N/C(=C\c2cc(OCC)c(OC(C)=O)c([N+](=O)[O-])c2)C(=O)S1	Diaphorase inh 57
N#Cc1sc2nc(-c3ccccc3)cc(-c3ccco3)c2c1N	Diaphorase inh 62
COc1cc(Cl)cc(C=O)c1OCC(=O)O	none
O=C(Nc1ccc(Cl)cc1)C(c1ccccc1)N1CCOCC1 (centres undefined)	none
CS/C(=N\S(=O)(=O)c1cccs1)NC(=O)CSc1nc2ccccc2s1	PMI act satM6P 2.4 (no result: ROMK primary)
Cc1ccc(-n2nnc3c(SCC(=O)NCc4ccco4)ncnc32)cc1	Diaphorase inh 57 (no result: ROMK primary)
C/C(=N/NC(=O)c1cc2ccccc2cc1O)C1C(=O)c2ccccc2C1=O	ROMK primary 4.8
COc1ccc(NS(=O)(=O)c2cccc(NC(=O)CCS(=O)(=O)c3ccccc3)c2)cc1	none (no result: ROMK primary)
Cc1ccc(-c2n[nH]c(=S)n2/N=C/C=C\c2ccccc2[N+](=O)[O-])cc1	Diaphorase inh 66 (no result: ROMK primary)
COc1cc2c(C#N)c(N3CCCCC3)nc(N)c2c(N)n1	G6PDH counter 51, Diaphorase inh 64 (no result: ROMK primary)
CCCn1c(-c2ccc[nH]c2=O)nc2cc(C)c(C)cc21	none
CC(C)NC(=O)CN1CCC(c2ccccc2)C(O)C1 (centres undefined)	none
Cc1cc(CNC(=S)Nc2cccc(Cl)c2Cl)nn1C	none
O=C(Cc1ccccc1)Nc1ccc(N2CCCC2)cc1	none
O=C(COc1ccccc1-c1ccccc1)NNC(=O)NC1CCCCC1	none
CCCCC(c1nnnn1C1CCCC1)N1CCN(C2CCCC2)CC1 (centres undefined)	ROMK primary -3.2
CS(=O)(=O)c1ccc(Cl)c(NC(=O)Cc2c(F)cccc2Cl)c1	none
Cc1sc(N/N=C/c2cccnc2)nc1-c1ccc(Cl)cc1	none (no result: ROMK primary)
Brc1ccc(/C=N/Nc2ccc3ccccc3n2)cc1	none (no result: ROMK primary)
CN1c2cccc3cccc(c23)N(C)C1(C)C	Diaphorase inh 52
Cc1cc(SCC(=O)c2ccc(O)c(O)c2)nc2ccccc12	Diaphorase inh 50
COc1ccccc1/C=C/C=N/n1c(-c2ccncc2)n[nH]c1=S	Diaphorase inh 65
Fc1ccc(N/N=C(/c2ccccc2)c2ccccn2)cc1	PMI act satM6P 2
O=C(CSc1ncnc2c1nnn2-c1ccc(F)cc1)NCc1ccco1	none
CCOC(=O)Cn1nnnc1C(C(C)C)N(Cc1cccs1)Cc1cc2cc(C)ccc2[nH]c1=O (centres undefined)	none
CC1=C(C(=O)Nc2ccccc2C)C2(CCCCC2)C(C(N)=O)C(=S)N1 (centres undefined)	PMI act satM6P 2
[O-]C1=N/[N+](=C/c2ccccc2Cl)CC1	PMI act satM6P 2
COc1cc(/C=N/NC(=S)Nc2cccc(Cl)c2C)ccc1OCC(=O)N1CC(C)OC(C)C1 (centres undefined)	Diaphorase inh 54
CCOC(=O)C1(CCOC)CCN(C2C3CC4CC(C3)CC2C4)CC1 (centres undefined)	none
CCOC(=O)C1=C(Cc2ccc(Cl)cc2)C(=O)c2ccccc2C1=O	G6PDH counter 55
CCCC1Nc2ccc(C(=O)O)cc2C2C=CCC12 (centres undefined)	PMI act satM6P 2
O=C(NCc1ccco1)C1CCCN1C(=O)Nc1ccc(Cl)cc1 (centres undefined)	none
Cc1oc2c(c1C(=O)NCc1cccnc1)C(=O)c1ccccc1C2=O	G6PDH counter 59 (no result: ROMK primary)
CCOC(=O)c1c(C)oc2c1c(C=NCCO)c(O)c1ccccc12	G6PDH counter 57, Diaphorase inh 82 (no result: ROMK primary)
O=C1ON=C(c2ccccc2)/C1=C/c1ccc(OS(=O)(=O)c2ccccc2)cc1	none (no result: ROMK primary)
CCOC(=O)C1(CCCc2ccccc2)CCN(C(=O)c2cnn(CC)c2)CC1	none
CCOCCCNC(=S)N1CCCN(c2nc3c(C)c(C)ccc3cc2C#N)CC1	none (no result: Diaph act CS, Diaphorase inh, PMI act satM6P, PMI act)
O=c1ccc2cc(O)c(O)cc2o1	Diaphorase inh 61 (no result: ROMK primary)
O=C(NCCOc1ccc(Cl)cc1)C(=O)NCC1CCCO1 (centres undefined)	Diaphorase inh 51
O=C(O)c1cccc(N/N=C/c2cccnc2)c1	PMI act satM6P 2.5, PMI act 2
CCOc1cccc2sc(NN)nc12	PMI act satM6P 2.2
COc1ccc(CCNC(=O)Cn2c(=O)n(-c3ccc(C)c(F)c3)c(=O)c3sccc32)cc1OC	none
CCOC(=O)N1CCC(=NNS(=O)(=O)c2cccc([N+](=O)[O-])c2)CC1	PMI act satM6P 2.1
O=[N+]([O-])c1cccc(Nc2nc(Cl)nc(Cl)n2)c1	none
COc1ccc(/C=N/NC(=O)c2ccccc2Cl)cc1CSc1nc2ccccc2s1	none (no result: ROMK primary)
COc1ccc(C(=O)/C=C/C(=O)N(Cc2ccccc2)C(C(=O)NC2CCCCC2)c2ccncc2)c(O)c1 (centres undefined)	none
COc1ccc(CN2CCNC(=O)C2CC(=O)N(C)Cc2nccn2C)cc1OC (centres undefined)	none
COCCCNC(=S)NCCCNc1nc2cc3c(cc2cc1C#N)OCO3	PMI act satM6P 2.1 (no result: ROMK primary)
O=S(NCc1ccco1)C12CC3CC(CC(C3)C1)C2 (centres undefined)	PMI act satM6P 2
COc1ccccc1/C=C/C=N/n1c(-c2cc(C)[nH]n2)n[nH]c1=S	Diaphorase inh 50 (no result: ROMK primary)
Oc1c(Cl)cc(Cl)cc1C1=NNC(c2ccc(Cl)cc2)C1 (centres undefined)	PMI act satM6P 2.6
O=C(O)COn1c(-c2ccccc2)nc2ccc([N+](=O)[O-])cc21	Diaphorase inh 50
